Measured values: ChEMBL document CHEMBL1129933, “Tyrosine kinase inhibitors. 6. Structure-activity relationships among N- and 3-substituted 2,2'-diselenobis(1H-indoles) for inhibition of protein tyrosine kinases and comparative in vitro and in vivo studies against selected sulfur congeners” (J Med Chem, 1997)

Key:
M5076 [1] = experiment: In vivo activity against murine M5076 sarcoma, net cell kill at 3.0 mg/kg ip dose at 4 hour intervals 3x per day for 9 days; type: functional, Mus musculus; conditions: route intraperitoneal
Summary of the method: (§1)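 Tumors were passaged in C57BL/6 mice; B6C3F1 mice (18-22 g, randomized) were implanted on day 0 ip with counted tumor cells or sc with fragments. Dosing was ip bolus, daily or q4h ×3 daily, by average cage weight. Vehicle was distilled H2O or 10% DMA in 50 mM lactic acid buffer, pH 4.0. Net cell kill = log reduction in tumor burden between first and last treatments.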

M5076 [2] = experiment: In vivo activity against murine M5076 sarcoma, weight change after 3.0 mg/kg ip dose at 4 hour intervals 3x a day for 9 days; type: functional, Mus musculus; conditions: route intraperitoneal
Summary of the method: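 M5076 sarcoma was serially transplanted in C57BL/6 mice and tested in B6C3F1 mice (18-22 g) given ip q4h ×3 daily for 9 days. Weight change was taken as the maximum treatment-related weight loss in the growth-delay assay.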

MCF7 [3] = experiment: In vivo activity against human MCF-7 xenograft, weight change after 3.0 mg/kg ip dose at 4 hour intervals 3x a day for 5-11 days; type: functional, organism-based; parameters: dose 3 mg/kg
Summary of the method: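 MCF-7 breast carcinoma xenografts were serially passaged in nude mice (NCr nu/nu) and implanted in randomized 18-22 g mice on day 0. Dosing was ip bolus, either daily or q4h ×3 daily, with vehicle of distilled H2O or 10% DMA in 50 mM lactic acid buffer, pH 4.0. Weight change was taken as the maximum treatment-related loss.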

A-431 [4] = experiment: In vivo activity against human A431 epidermoid xenograft, net cell kill at 10 mg/kg administered subcutaneously for 9-15 days; type: functional; conditions: route subcutaneous
Summary of the method: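 Nude mice (NCr nu/nu), 18-22 g, randomized, implanted sc in the right axilla with serially passaged A431 tumor fragments on day 0. Dosing was by ip bolus or continuous sc Alzet miniosmotic pump infusion, by average cage weight. Vehicle was distilled H2O or 10% DMA in 50 mM lactic acid buffer, pH 4.0, depending on compound. Net cell kill = net log reduction in tumor burden between first and last treatments.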

B16 [5] = experiment: In vivo activity against murine B16 melanoma, net cell kill at 3.0 mg/kg ip dose for 9 days; type: functional, Mus musculus; conditions: route intraperitoneal; summary of the method: as §1
B16 [6] = experiment: In vivo activity against murine B16 melanoma, weight change after 3.0 mg/kg i.p. dose for 9 days; type: functional, Mus musculus; conditions: route intraperitoneal
Summary of the method: (§2)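 Murine tumours were maintained by serial transplantation (~30 mg fragments every 2 weeks): B16 in C57BL/6 and colon 26 in BALB/c. They were tested in F1 hosts, B6C3F1 for B16 and CD2F1 for colon 26, weighing 18-22 g. Treatment was ip daily or q4h ×3 for 9 days. Weight change was the difference between mean group weights on the last and first treatment days, from life-span assays.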

[7] = Inhibition of DNA synthesis; type: functional
Summary of the method: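 Log-phase cells were drug-treated for 2 h, then exposed for 2 h to 1 µM [methyl-3H]thymidine (DNA), [5-3H]uridine (RNA) or (S)-[4,5-3H]leucine (protein), each at 1 µCi/nmol. Cells were trypsinized into ice-cold 15% TCA, and precipitates were collected on glass-fibre filters, washed, and counted by scintillation.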

C6 = experiment: In vivo activity against C6 glioma xenograft, weight change after 5 mg/kg ip dose for 9 days; type: functional, organism-based; parameters: dose 5 mg/kg
Summary of the method: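 Nude mice (NCr nu/nu, 18-22 g) implanted sc in the right axilla with serially passaged C6 glioma fragments on day 0, randomized, and dosed ip by bolus on days 1-9 based on average cage weight. Vehicle was distilled H2O or 10% DMA in 50 mM lactic acid buffer, pH 4.0, depending on compound. Weight change was taken as the maximum treatment-related weight loss.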

A-431 [8] = experiment: In vivo activity against human A431 epidermoid xenograft, tumor growth delay (T-C) at 10 mg/kg administered subcutaneously for 9-15 days; conditions: route subcutaneous
MCF7 [9] = experiment: In vivo activity against human MCF-7 xenograft, tumor growth delay (T-C) at 12.0 mg/kg ip dose for 5-11 days; conditions: route intraperitoneal
Colon 26 = experiment: In vivo activity against murine colon 26, percent treated/control tumor mass at 1.5 mg/kg ip dose for 9 days; type: functional, Mus musculus; conditions: route intraperitoneal; summary of the method: as §2
M5076 [10] = experiment: In vivo activity against murine M5076 sarcoma, tumor growth delay (T-C) at 3.0 mg/kg ip dose at 4 hour intervals 3x a day for 9 days; conditions: route intraperitoneal
B16 [11] = experiment: In vivo activity against murine B16 melanoma, weight change after 0.75 mg/kg ip dose at 4 hour intervals 3x a day for 9 days; type: functional, Mus musculus; conditions: route intraperitoneal; summary of the method: as §2

Compound: NC(Cc1c(SSc2[nH]c3ccccc3c2CC(N)C(=O)NCc2ccccc2)[nH]c2ccccc12)C(=O)NCc1ccccc1 (stereo not drawn)
- Net cell kill (M5076 [1]): -0.8 log10
- Weight change (M5076 [2]): -0.5 g
- Weight change (MCF7 [3]): Weight gain
- Net cell kill (A-431 [4]): -0.2 log10
- Net cell kill (B16 [5]): -1.3 log10
- Weight change (B16 [6]): 1.4 g
- IC50 [7]: 2500 nM
- Weight change (C6): Weight gain
- T-C (A-431 [8]): 1.9 days
- T-C (MCF7 [9]): 0 days
- T/C (Colon 26): 115%
- T-C (M5076 [10]): 0.7 days
- Weight change (B16 [11]): 1.1 g
